These results are taken from ChEMBL document CHEMBL5143609, “Enigmazole C: A Cytotoxic Macrocyclic Lactone and Its Ring-Opened Derivatives from a New Species of Homophymia Sponge” (2022).

For orientation: GI50 means the concentration giving 50% growth inhibition. For orientation: TGI means the concentration giving total growth inhibition. Low values mean greater sensitivity of the cells, high ones lower sensitivity of the cells.

What all share (format): functional
Settings in all cases: for CC50: read-out: LC50 (the source's name)

The subject of one experiment is A549. Briefly: Cytotoxicity against human A549 cells. The method in brief:
(§1)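 Cell-growth inhibition was tested in human tumor lines: A-549 lung carcinoma, HT-29 colorectal carcinoma, MDA-MB-231 breast adenocarcinoma and PSN-1 pancreatic adenocarcinoma. GI50 is the concentration giving 50% inhibition of cell growth, calculated by a literature procedure. TGI and LC50 endpoints were also reported.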

The subject of the next experiment is HT-29. Briefly: Cytotoxicity against human HT-29 cells. A digest of the protocol: as §1
For the next experiment, the system named is MDA-MB-231. Briefly: Cytotoxicity against human MDA-MB-231 cells. The method in brief: as §1
The next experiment relates to PSN1. Briefly: Cytotoxicity against human PSN1 cells. A digest of the protocol: as §1

For `C=C(C[C@@H](C)C[C@@H]1CC(=O)C=C(/C=C/CC[C@H](C)C(=O)O)O1)C[C@H](O)c1coc(/C=C(/C)[C@@H](C)OC)n1`, the GI50 with A549 came to 1.4 µM; in the experiment on HT-29, 1 µM; with MDA-MB-231 it was 4.1 µM; in the experiment on PSN1, 1.1 µM. The TGI in the experiment on A549 was greater than 19 µM; in the experiment on HT-29 it was 3.7 µM; with MDA-MB-231, greater than 19 µM; with PSN1 it was greater than 19 µM. Further, the CC50 in the experiment with A549, in the experiment with HT-29, with MDA-MB-231 and in the experiment on PSN1 was greater than 19 µM in each case.
`C=C1CC(C)CC2CC(=O)C=C(C[C@H](O)CC[C@H](C)C(=O)OC(c3coc(/C=C(/C)C(C)OC)n3)C1)O2` (some centres undefined): the GI50 is 9.9 µM in the experiment on A549, 18 µM with HT-29, greater than 19 µM in the experiment with MDA-MB-231 and 8.7 µM with PSN1. The TGI in the experiment on A549, in the experiment with HT-29, with MDA-MB-231 and in the experiment on PSN1 was greater than 19 µM each time. Also, the CC50 in the experiment with A549, in the experiment with HT-29, with MDA-MB-231 and with PSN1 was greater than 19 µM throughout.
